Source: ChEMBL document CHEMBL1154279, “Cytotoxic compounds from the stems of Cinnamomum tenuifolium” (J Nat Prod, 2009)
The source made the active and inactive calls. The rule behind the calls is not given here.

How the values were obtained:
DU-145 [1] = experiment: Cell cycle arrest in human DU145 cells assessed as accumulation of cells at S phase at 100 uM after 72 hrs using propidium iodide stain by flow cytometry; format: functional
Outline: (§1)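 DU145 cells treated with 1, 5, 10 or 100 µM for 24 or 72 h; vehicle 1% DMSO in water. Adherent and floating cells pooled, fixed in PBS-MeOH (1:2) at 4 °C for at least 18 h, then stained 30 min at room temperature in the dark with propidium iodide 50 µg/mL plus RNase A 50 µg/mL. Flow cytometry, excitation 488 nm, emission above 580 nm, doublets gated out. Sub-G1 region taken as DNA damage; at least three runs.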

DU-145 [2] = experiment: Induction of apoptosis in human DU145 cells assessed as formation of granulation of nucleus after 24 hrs by Hoechst 33342 stainig; format: functional, cell-based
Outline: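 DU145 cells exposed to 1 and 100 µM for 24 h, vehicle 1% DMSO. Fixed in 3.7% paraformaldehyde, stained with Hoechst 33342 (5 µg/mL) at 37 °C for 1 h and examined by fluorescence microscopy. Cells with reduced nuclear size, chromatin condensation or nuclear fragmentation scored as apoptotic.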

DU-145 [3] = experiment: Cell cycle arrest in human DU145 cells assessed as accumulation of cells at sub-G1 phase at 10 uM after 24 hrs using propidium iodide stain by flow cytometry; format: functional; outline: as §1
DU-145 [4] = experiment: Cell cycle arrest in human DU145 cells assessed as accumulation of cells at S phase at 5 uM after 72 hrs using propidium iodide stain by flow cytometry; format: functional; outline: as §1
DU-145 [5] = experiment: Induction of apoptosis in human DU145 cells assessed as caspase3 activation at 10 uM by ELISA; format: functional, cell-based
Outline: (§2)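 DU145 cells treated with 10 µM for 1, 3, 6, 12 and 24 h and lysed. Lysate (60 µg) incubated with Ac-DEVD-pNA or Ac-LEHD-pNA in PIPES buffer pH 7.2 at 37 °C for 1 h in the dark. pNA release read at 405 nm and expressed as percent change against untreated control.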

DU-145 [6] = experiment: Cell cycle arrest in human DU145 cells assessed as accumulation of cells at S phase at 10 uM after 24 hrs using propidium iodide stain by flow cytometry; format: functional; outline: as §1
DU-145 [7] = experiment: Cell cycle arrest in human DU145 cells assessed as accumulation of cells at sub-G1 phase at 1 uM after 72 hrs using propidium iodide stain by flow cytometry; format: functional; outline: as §1
DU-145 [8] = experiment: Induction of apoptosis in human DU145 cells assessed as caspase9 activation by ELISA; format: functional, cell-based; settings: TDE = time-dependent effect; outline: as §2
DU-145 [9] = experiment: Cell cycle arrest in human DU145 cells assessed as accumulation of cells at G2/M phase at 100 uM after 72 hrs using propidium iodide stain by flow cytometry; format: functional; outline: as §1
DU-145 [10] = experiment: Cell cycle arrest in human DU145 cells assessed as accumulation of cells at S phase at 5 uM after 24 hrs using propidium iodide stain by flow cytometry; format: functional; outline: as §1
DU-145 [11] = experiment: Cell cycle arrest in human DU145 cells assessed as accumulation of cells at S phase at 10 uM after 72 hrs using propidium iodide stain by flow cytometry; format: functional; outline: as §1
DU-145 [12] = experiment: Cell cycle arrest in human DU145 cells assessed as accumulation of cells at G2/M phase at 10 uM after 72 hrs using propidium iodide stain by flow cytometry; format: functional; outline: as §1
DU-145 [13] = experiment: Induction of apoptosis in human DU145 cells assessed as increase in intracellular ROS level at 10 uM by DCHF-DA assay; format: functional, cell-based
DU-145 [14] = experiment: Increase in the ratio of cytochrome C concentration from cytosol to mitochondria in human DU145 cells at 100 uM after 24 hrs by ELISA; format: functional, cell-based
Outline: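 DU145 cells given 100 µM or DMSO vehicle for 6–24 h at 37 °C. Cytosolic fraction released with digitonin buffer on ice for 5 min; mitochondrial fraction taken by Triton/deoxycholate/SDS lysis and a 10000g spin. Cytochrome c in each fraction measured by ELISA and expressed as a cytosol/mitochondria ratio; three experiments, ANOVA with Dunnett's test.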

DU-145 [15] = experiment: Cell cycle arrest in human DU145 cells assessed as accumulation of cells at G1 phase at 10 uM after 24 hrs using propidium iodide stain by flow cytometry; format: functional; outline: as §1
DU-145 [16] = experiment: Antiproliferative activity in human DU145 cells at 10 uM after 24 hrs by XTT assay in the presence of Ac-LEHD-CMK; format: functional, cell-based
Outline: (§3)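 DU145 cells pretreated 60 min with 50 µM Ac-DEVD-CMK or 50 µM Ac-LEHD-CMK, then exposed to 10 µM compound for 24 h (vehicle 1% DMSO in water). Proliferation read by XTT: labeling mixture added for 4 h at 37 °C, OD 450 nm (reference 650 nm) versus control wells; mean ± SE of three experiments.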

DU-145 [17] = experiment: Antiproliferative activity in human DU145 cells at 10 uM after 24 hrs by XTT assay in the presence of Ac-DEVD-CMK; format: functional, cell-based; outline: as §3
DU-145 [18] = experiment: Cell cycle arrest in human DU145 cells assessed as accumulation of cells at S phase at 1 uM after 72 hrs using propidium iodide stain by flow cytometry; format: functional; outline: as §1
DU-145 [19] = experiment: Cell cycle arrest in human DU145 cells assessed as accumulation of cells at G2/M phase at 5 uM after 72 hrs using propidium iodide stain by flow cytometry; format: functional; outline: as §1
DU-145 [20] = experiment: Cell cycle arrest in human DU145 cells assessed as accumulation of cells at sub-G1 phase at 1 uM after 24 hrs using propidium iodide stain by flow cytometry; format: functional; outline: as §1
DU-145 [21] = experiment: Cell cycle arrest in human DU145 cells assessed as accumulation of cells at sub-G1 phase at 100 uM after 24 hrs using propidium iodide stain by flow cytometry; format: functional; outline: as §1
DU-145 [22] = experiment: Cytotoxicity against human DU145 cells at 100 uM after 72 hrs by XTT assay; format: functional, cell-based
Outline: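 Prostate cancer cells in RPMI-1640 with 10% FBS, 37 °C, 5% CO2, grown to 70–80% confluence and treated at 0.1–100 µM for 24, 48 and 72 h. XTT labeling for 4 h at 37 °C, absorbance 450 nm (reference 650 nm) against control wells. IC50 derived from the mean of eight wells; taxol and cisplatin served as positive controls.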

DU-145 [23] = experiment: Cell cycle arrest in human DU145 cells assessed as accumulation of cells at sub-G1 phase at 10 uM after 72 hrs using propidium iodide stain by flow cytometry; format: functional; outline: as §1
DU-145 [24] = experiment: Cell cycle arrest in human DU145 cells assessed as accumulation of cells at G2/M phase at 5 uM after 24 hrs using propidium iodide stain by flow cytometry; format: functional; outline: as §1
DU-145 [25] = experiment: Cell cycle arrest in human DU145 cells assessed as accumulation of cells at sub-G1 phase at 5 uM after 24 hrs using propidium iodide stain by flow cytometry; format: functional; outline: as §1
DU-145 [26] = experiment: Cell cycle arrest in human DU145 cells assessed as accumulation of cells at G1 phase at 10 uM after 72 hrs using propidium iodide stain by flow cytometry; format: functional; outline: as §1

## CCCCCCCCCCCCCCCCCCCCCCCC/C=C(/C(=O)OC)[C@@H](O)C(C)=O [SECOTENUIFOLIDE A]
DU-145 [1]
  Activity: 5.38%
DU-145 [2]
  Activity: Active
DU-145 [3]
  Activity: 19.72%
DU-145 [4]
  Activity: 4.05%
DU-145 [5]
  Activity: Active
DU-145 [6]
  Activity: 3.8%
DU-145 [7]
  Activity: 9.75%
DU-145 [8]
  Activity: tde
DU-145 [9]
  Activity: 30%
DU-145 [10]
  Activity: 4.96%
DU-145 [11]
  Activity: 3.62%
DU-145 [12]
  Activity: 30.83%
DU-145 [13]
  Activity: Active
DU-145 [14]
  Activity: Active
DU-145 [15]
  Activity: 36.97%
DU-145 [16]
  Activity: inactive
DU-145 [17]
  Activity: inactive
DU-145 [18]
  Activity: 2.88%
DU-145 [19]
  Activity: 31.74%
DU-145 [20]
  Activity: 6.56%
DU-145 [21]
  Activity: 24.88%
DU-145 [22]
  Activity: Active
DU-145 [23]
  Activity: 16.18%
DU-145 [24]
  Activity: 37.88%
DU-145 [25]
  Activity: 19.02%
DU-145 [26]
  Activity: 48.3%
